Bioassay records: PubChem BioAssay, several laboratories
The full list was thinned out, with hits kept by preference.
XBP1 UPR activ = activators of adaptive arm of unfolded protein response (XBP1). CHO-XBP1 luciferase reporter, IRE1-XBP1 UPR activation, luminescence; percent of tunicamycin response, DMSO as zero. activation, % at 20 µM. 330,000 compounds, 0.33% hits. AID 463104;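 active means versus positive control, 20 µM dose yields 30% or more activation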;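 further: 100% = tunicamycin at 10 µg/mL and 0% = DMSO only wells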
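assay system = CHO-XBP1 luciferase reporter cells | amount = 1000 cells/well | buffer or medium = F12 plus 10% FBS | compound dosing = single point, 20 µM final compound, 1% DMSO | incubation = 16-18 h cell attachment at 37 °C, then 6 h compound exposure | detection = Steady-Glo luminescence read | controls = tunicamycin 10 µg/mL and vehicle-only wells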
pCIP destab = compounds decreasing mouse p/CIP protein stability. 290,000 compounds, 0.01% hits. decrease of EGFP signal, % at 10 µM. F442A p/CIP-EGFP cells, EGFP fluorescence, 16 h. Q05BA5;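 active means EGFP signal decrease of at least 30% at 10 µM or well 3 SD below plate mean, unless failing retest; inactive means the rest, including hits failing retest or dose response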
Target sequence (Q05BA5 1-1403): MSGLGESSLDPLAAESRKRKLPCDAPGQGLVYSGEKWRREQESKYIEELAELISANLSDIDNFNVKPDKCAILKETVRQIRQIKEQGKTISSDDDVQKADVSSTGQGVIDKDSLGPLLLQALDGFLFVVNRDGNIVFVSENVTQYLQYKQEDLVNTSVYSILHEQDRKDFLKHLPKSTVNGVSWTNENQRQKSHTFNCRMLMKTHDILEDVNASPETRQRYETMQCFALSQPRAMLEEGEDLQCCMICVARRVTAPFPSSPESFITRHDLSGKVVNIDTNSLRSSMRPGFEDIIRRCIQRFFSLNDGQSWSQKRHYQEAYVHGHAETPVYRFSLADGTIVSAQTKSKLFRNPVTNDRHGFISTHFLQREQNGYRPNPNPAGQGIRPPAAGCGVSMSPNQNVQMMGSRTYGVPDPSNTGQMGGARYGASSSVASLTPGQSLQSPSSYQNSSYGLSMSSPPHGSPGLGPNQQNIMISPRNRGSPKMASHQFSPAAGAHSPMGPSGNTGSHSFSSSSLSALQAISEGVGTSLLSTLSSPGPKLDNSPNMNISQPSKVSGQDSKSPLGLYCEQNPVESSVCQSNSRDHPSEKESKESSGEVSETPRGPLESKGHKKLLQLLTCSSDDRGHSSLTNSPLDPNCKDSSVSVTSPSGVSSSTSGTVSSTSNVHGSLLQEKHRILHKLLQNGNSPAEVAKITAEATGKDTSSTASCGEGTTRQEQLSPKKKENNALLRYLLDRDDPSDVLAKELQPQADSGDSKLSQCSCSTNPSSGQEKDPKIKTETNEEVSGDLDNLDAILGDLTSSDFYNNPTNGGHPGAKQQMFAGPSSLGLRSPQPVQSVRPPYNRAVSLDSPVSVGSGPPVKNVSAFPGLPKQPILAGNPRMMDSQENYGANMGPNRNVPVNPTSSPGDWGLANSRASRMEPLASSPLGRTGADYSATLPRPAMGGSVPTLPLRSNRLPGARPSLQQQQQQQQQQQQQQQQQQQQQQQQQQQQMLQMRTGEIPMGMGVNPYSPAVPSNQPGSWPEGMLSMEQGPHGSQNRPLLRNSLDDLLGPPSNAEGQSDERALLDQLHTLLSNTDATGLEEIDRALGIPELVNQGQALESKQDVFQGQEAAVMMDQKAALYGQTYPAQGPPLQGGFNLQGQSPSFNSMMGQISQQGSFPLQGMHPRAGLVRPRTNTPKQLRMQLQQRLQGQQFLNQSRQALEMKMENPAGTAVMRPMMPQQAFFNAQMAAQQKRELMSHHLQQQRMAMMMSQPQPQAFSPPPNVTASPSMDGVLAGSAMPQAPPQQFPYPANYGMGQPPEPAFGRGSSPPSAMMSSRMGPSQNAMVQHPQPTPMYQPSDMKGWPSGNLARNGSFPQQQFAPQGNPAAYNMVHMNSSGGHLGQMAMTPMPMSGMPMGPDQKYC
UPR CHOP act = activators of apoptotic arm of unfolded protein response (CHOP); 330,000 compounds, 0.34% hits; activation, % at 10 µM; CHO-CHOP luciferase reporter, UPR activation, luminescence; percent of tunicamycin response over DMSO baseline;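 active means at 10 µM dose, activation of 40% or more, normalized to positive control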;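 further: 100% = tunicamycin at 10 µg/mL and 0% = DMSO alone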
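measured by = luciferase luminescence | assay system = CHO-CHOP cells, stable luciferase reporter of PERK-eIF2a-CHOP signalling | amount = 500 reporter cells seeded per well | timing = 6 h compound exposure at 37 °C after overnight seeding | controls = positive tunicamycin 10 µg/mL, negative DMSO alone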
Dynein transport = dynein cargo transport inhibition | z-score, hits read low | 220,000 compounds, 0.47% hits | 3617.4 mouse cells, GR-EGFP nuclear translocation imaging; test concentration mostly 20 µM; stimulated with dexamethasone, 1 µM; hits give low values | AID 1381;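 active means plate z-score of nuclear minus cytoplasmic receptor signal below a set negative limit, without overly bright fluorescence or cell loss, cut at about -3.5 in these data, passing the limit was not always enough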;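 further: z-score of nuclear minus cytoplasmic ring GR-EGFP intensity difference per well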
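Medium: Induction medium lacking tetracycline, stripped serum | Probe or stimulus: 1.0 µM final dexamethasone stimulus | Schedule: 48 h induction, then 1 h compound, then 30 min agonist, 37 °C | Signal: Automated 10x imaging of fixed Hoechst-stained cells | Evaluation: Per-cell GR-EGFP intensity, nucleus versus surrounding cytoplasmic ring, well-averaged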
B2AR ag = human beta-2 adrenergic receptor agonism by FAP | P07550 | Am2.2-beta2AR cells, FAP receptor internalization, flow cytometry | response, % (no concentration beside the values) | 340,000 compounds, 0.43% hits | AID 504454;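 active means response above a set limit, near 3 SD of response in nonfluorescent compounds, cut at about 42% in these data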
CHOP inhibitor = blocks CHOP induction under ER stress. CHO-K1 CHOP-promoter luciferase, tunicamycin-induced, 15-18 h. inhibition, % at 10 µM. 220,000 compounds, 3.8% hits. AID 2732;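 active means compounds that reduced the stress-induced luciferase reporter signal by more than about 70% of percent inhibition, limit read from the data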;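 further: 0% = tunicamycin plus vehicle and 100% = wells without tunicamycin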
CHOP confirm = confirmation of CHOP induction inhibitors; shares compounds with CHOP inhibitor; CHO-CHOP promoter luciferase reporter, tunicamycin-induced, luminescence; inhibition, % at 10 µM; 2,100 compounds, 45% hits; AID 504437;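 active means mean of three repeat readings of reporter signal inhibition above a set limit, cut at about 70% in these data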;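 further: 0% = tunicamycin plus vehicle and 100% = wells lacking tunicamycin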
CHOP UPR conf = apoptotic UPR (CHOP) activation, confirmed; 1,000 compounds, 64% hits; activation, % at 10 µM; shares compounds with UPR CHOP act; CHO-CHOP cells, CHOP-luciferase reporter luminescence; percent of tunicamycin response, DMSO as zero; in the data active means activation above about 33%;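 further: 0% = DMSO wells and 100% = tunicamycin 10 µg/mL wells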
* = called active by the depositor; . = no result shown.

SMILES	XBP1 UPR activ	pCIP destab	UPR CHOP act	Dynein transport	B2AR ag	CHOP inhibitor	CHOP confirm	others
Cc1cccc2c1ncc1c(=O)n(-c3ccccc3)[nH]c12	2	-10	9	.	-1	.	.
CCCc1nc2ccccc2c(=O)n1/N=C/c1ccccc1O	-4	8	-2	2.2	-7	48	.
C/C(=N\NC(=O)C(c1ccccc1)c1ccccc1)c1ccccn1	-1	0	80*	-0.81	46*	53	.	CHOP UPR conf=51*
Cc1ccc2[nH]cc(C(=O)CCl)c2c1	-6	-16	348*	-3	21	47	.	CHOP UPR conf=189*
O=C(O)c1ccc(Nc2nc3ccc(Cl)cc3[nH]2)cc1	-1	-5	-1	.	0	.	.
CCN1CCc2c(OCC(=O)Nc3ccc4c(c3)OCCO4)cccc2C1=O	-1	-11	-1	0.22	.	-11	.
Cc1ccc(NC(=O)CC2OC(=O)c3ccccc32)cc1S(=O)(=O)N1CCCCCC1 (stereo unspecified)	-3	.	0	.	1	.	.
CCCCn1c(N)c(N(CCOC)C(=O)CC(NC(=O)c2ccccc2Cl)c2ccccc2)c(=O)[nH]c1=O (stereo unspecified)	.	.	.	.	-6	.	.
COC(=O)c1cccc(NC(=O)CN2CCc3ccccc3C2)c1	-5	4	-2	.	-1	.	.
CCOC(=O)Cc1cc(-c2ccc(O)cc2)nc2ccc3ccccc3c12	7	-14	6	1.1	4	101*	96*
O=C(Cc1csc(Nc2nc(=S)[nH]c3ccccc23)n1)N1CCN(c2cccc(Cl)c2)CC1	-6	-1	1	2.1	0	103*	38
Nc1c(N(C(=O)Nc2ccc(Cl)c(Cl)c2)C2CCCC2)c(=O)[nH]c(=O)n1Cc1ccccc1	-3	-4	0	-0.43	-2	103*	115*
O=C(CCl)N(c1ccccc1)c1c[nH]c2ccccc12	-10	-10	0	-2.8	1	.	-29
Cc1cccc(N/N=C(\C=N\N)C(=O)c2ccc(Br)cc2)c1	-3	2	-1	-0.48	.	103*	35
CCOC(=O)CSC1=NC(=O)/C(=C\c2ccc(OC(C)=O)cc2)S1	12	8	8	-0.65	25	106*	28
O=C(CN1CCC(NC(=O)c2ccco2)CC1)Nc1ccccc1[N+](=O)[O-]	-4	4	0	-1	.	17	.
CC(NC(=O)Cc1ccc(S(=O)(=O)N2CCOCC2)s1)c1ccc(Br)cc1 (stereo unspecified)	.	.	.	.	0	.	.
O=C(Nc1ccc2c(c1)OCO2)C1CCN(C(=O)c2ccc([N+](=O)[O-])cc2)CC1	1	11	0	-0.79	-3	19	.
Cn1cnc([N+](=O)[O-])c1S(=O)(=O)c1cccc(Cl)c1	-8	6	-11	-3.3	14	109*	110*
Cc1ccc(-n2c(=O)[nH]c3c(C(N)=O)nc(-c4ccc(C)o4)nc32)cc1	-2	-1	0	0.39	1	107*	121*
O=C1C(C2=NC(c3ccccn3)C3C(=O)N(c4ccc(OC(F)(F)F)cc4)C(=O)C23)=C(O)c2ccccc21 (stereo unspecified)	17	-10	42*	-0.49	1	105*	117*	CHOP UPR conf=9
C/C(=N\OCc1cccc(C(=O)O)c1)c1ccc(Cl)cc1	-9	-10	-8	0.26	0	96*	111*
COc1ccc(-c2[nH]ncc2/C=C(/C#N)C(=O)NC2CCCCC2)cc1	-1	-14	0	-0.39	2	31	.
O=C(N/N=C/c1ccc([N+](=O)[O-])s1)c1ccccc1	9	10	1	0.52	7	-11	.
C=C(C)COc1ccc(-c2[nH]ncc2Oc2cccc(OC)c2)c(O)c1	3	5	1	-0.034	14	103*	12
SMILES	XBP1 UPR activ	pCIP destab	UPR CHOP act	Dynein transport	B2AR ag	CHOP inhibitor	CHOP confirm	others
COc1ccc(C(=O)CSc2nc(=O)n(Cc3cccnc3)c3c2CCC3)cc1	.	.	.	.	-11	.	.
CN(C)S(=O)(=O)c1ccc(C(=O)Nc2nnc(SCc3cccc4ccccc34)s2)cc1	-2	-3	-1	-0.29	-7	103*	11
CCc1ccc2c(CC(=O)Nc3nnc(C4CC4)s3)coc2c1	-2	6	1	-0.81	0	38	.
Cc1ccc(Nc2nc(N)c([N+](=O)[O-])c(N3CCC(C)CC3)n2)cc1C	3	-10	4	-0.091	17	101*	102*
CS(=O)(=O)c1nc(-c2ccco2)cc(C(F)(F)F)n1	-5	5	-10	-2.6	.	111*	122*
O=C(NCCCN1CCCCC1)c1ccc(CS(=O)c2ccc(Cl)cc2)o1 (stereo unspecified)	-4	-6	-1	.	8	.	.
Cc1ccc2nc(NC(=O)C3CCN(S(=O)(=O)c4cc([N+](=O)[O-])ccc4Cl)CC3)sc2c1	4	-26	9	-0.19	19	97*	89*
O=S(c1ccc2ccccc2c1)c1cnns1 (stereo unspecified)	-11	-14	-9	-0.97	-7	105*	3
COc1cc(/C=C(/C#N)c2nc3ccccc3[nH]2)ccc1OCC(=O)Nc1ccccc1C(C)C	-6	-6	76*	-0.36	-13	108*	116*	CHOP UPR conf=64*
O=C(c1ccco1)N1CCCC(c2nc3c(nnn3Cc3ccccc3)c(=O)[nH]2)C1 (stereo unspecified)	-5	1	1	.	8	.	.
CNC(=O)NC(=O)C(C)OC(=O)c1oc2ccccc2c1CSc1ccc(Cl)cc1 (stereo unspecified)	-1	2	1	0.48	3	98*	99*
Clc1ccc2c(N/N=C/c3cccc(Br)c3)ccnc2c1	.	10	.	-0.9	46*	105*	32
Cc1ccc(Sc2nc(-c3ccccc3)nnc2C(F)(F)F)cc1	-10	-2	40*	.	-2	107*	-50	CHOP UPR conf=120*
COc1ccc(CCNC(=O)c2nnn(-c3ccc4c(c3)OCCO4)c2N)cc1OC	-3	4	-4	-0.84	0	97*	84*
CC(C)Cn1c(=O)c2ccccc2c2ccccc2c1=O	-5	-1	-2	0.53	8	103*	-9
Cc1ccnc(NC(=O)c2sc3ccccc3c2Cl)c1	-4	-6	-4	-0.35	5	99*	62
CCOC(=O)c1c(N)sc(C(O)(C(F)(F)F)C(F)(F)F)c1-c1ccc(Cl)cc1	-4	-13	-1	0.12	4	98*	121*
